From ChEMBL document CHEMBL1811881, “Development of 3-substituted-androsterone derivatives as potent inhibitors of 17β-hydroxysteroid dehydrogenase type 3” (Bioorg Med Chem, 2011) come the findings set out here.

The structures appear in SMILES notation. The source made the active and inactive calls. The rule behind the calls is not given here.

The target in assay [1] is T1, 17-beta-hydroxysteroid dehydrogenase type 3 (Homo sapiens) (UniProt P37058).
T1 sequence (whole entry): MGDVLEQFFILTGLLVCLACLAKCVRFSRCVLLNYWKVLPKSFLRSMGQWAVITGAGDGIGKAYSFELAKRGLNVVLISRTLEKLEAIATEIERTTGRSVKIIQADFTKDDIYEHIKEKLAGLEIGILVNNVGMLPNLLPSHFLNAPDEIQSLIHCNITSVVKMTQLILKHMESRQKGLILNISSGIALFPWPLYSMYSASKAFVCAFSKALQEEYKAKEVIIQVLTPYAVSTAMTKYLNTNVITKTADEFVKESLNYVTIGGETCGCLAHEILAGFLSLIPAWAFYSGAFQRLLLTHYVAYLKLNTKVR
The assay can be described thus: Inhibition of 17Beta-HSD3 expressed in intact HEK293 cells assessed as transformation of [14C]-4-androstene-3,17-dione into [14C]-testosterone in presence of NADPH at 0.1 uM after 1 hr incubation. It counts as cell-based. The procedure, abridged:
(§1)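 HEK-293 cells were grown in MEM with 10% FBS at 37 °C under 5% CO2, seeded at 200,000 cells/well, and transfected with 2 µg/well of a 17β-HSD3 expression plasmid. Intact cells then got 50 nM [4-14C]-4-androstene-3,17-dione plus inhibitor in ethanol (0.5% v/v) for 1 h. Radiolabelled steroids were extracted from the medium and quantified. Triplicate; % transformation was used to derive IC50.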

In assay [2] the target is T2, 17-beta-hydroxysteroid dehydrogenase type 3 (Homo sapiens, UniProt P37058).
T2 sequence (P37058 whole entry): T1 sequence (whole entry)
Put plainly: Inhibition of 17Beta-HSD3 expressed in intact HEK293 cells assessed as transformation of [14C]-4-androstene-3,17-dione into [14C]-testosterone in presence of NADPH after 1 hr incubation. Type of assay: cell-based. The method, boiled down:
as §1

In assay [3] the target is T1, 17-beta-hydroxysteroid dehydrogenase type 3 (Homo sapiens). The assay can be described thus: Inhibition of 17Beta-HSD3 expressed in homogenized HEK293 cells assessed as transformation of [14C]-4-androstene-3,17-dione into [14C]-testosterone in presence of NADPH at 0.1 uM. Type of assay: cell-based. The procedure, abridged: (§2)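 HEK-293 cells overexpressing 17β-HSD3 were briefly homogenized. The enzyme assay measured conversion of 50 nM [4-14C]-4-androstene-3,17-dione to [14C]-testosterone with NADPH in excess (5 mM). Inhibitor was dissolved in ethanol, and the ethanol-only control was used to derive % inhibition at each concentration. Error 10%.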

Assay [4] shares this target. Put plainly: Inhibition of 17Beta-HSD3 expressed in homogenized HEK293 cells assessed as transformation of [14C]-4-androstene-3,17-dione into [14C]-testosterone in presence of NADPH at 0.01 uM. It counts as cell-based. The method, boiled down:
as §2

Assay [5] addresses T3, Androgen receptor (Mus musculus) (UniProt P19091).
T3 sequence (whole entry): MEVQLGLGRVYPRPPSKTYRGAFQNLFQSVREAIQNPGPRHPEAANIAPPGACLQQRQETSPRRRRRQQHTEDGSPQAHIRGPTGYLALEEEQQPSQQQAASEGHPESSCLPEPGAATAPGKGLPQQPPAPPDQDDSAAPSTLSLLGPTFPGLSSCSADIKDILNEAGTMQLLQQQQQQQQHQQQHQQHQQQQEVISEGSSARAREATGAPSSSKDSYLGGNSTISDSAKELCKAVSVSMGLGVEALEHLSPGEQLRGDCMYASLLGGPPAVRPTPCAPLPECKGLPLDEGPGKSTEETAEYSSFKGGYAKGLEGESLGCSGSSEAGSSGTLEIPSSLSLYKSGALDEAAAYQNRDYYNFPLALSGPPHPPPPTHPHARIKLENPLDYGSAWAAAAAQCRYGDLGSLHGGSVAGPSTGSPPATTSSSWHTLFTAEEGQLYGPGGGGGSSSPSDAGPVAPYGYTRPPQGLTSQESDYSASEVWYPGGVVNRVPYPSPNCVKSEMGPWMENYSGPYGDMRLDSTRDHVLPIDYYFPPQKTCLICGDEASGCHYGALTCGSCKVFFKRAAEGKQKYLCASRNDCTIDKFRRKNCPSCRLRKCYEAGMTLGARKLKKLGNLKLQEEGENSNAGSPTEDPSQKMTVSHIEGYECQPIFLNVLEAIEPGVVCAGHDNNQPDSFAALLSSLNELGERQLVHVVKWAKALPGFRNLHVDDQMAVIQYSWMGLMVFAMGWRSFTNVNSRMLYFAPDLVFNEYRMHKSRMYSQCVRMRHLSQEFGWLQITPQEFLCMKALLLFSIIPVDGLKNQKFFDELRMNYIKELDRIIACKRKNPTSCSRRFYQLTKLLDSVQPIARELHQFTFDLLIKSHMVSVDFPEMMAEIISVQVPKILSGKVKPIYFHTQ
Put plainly: Activation of androgen receptor in androgen-sensitive (AR+) mouse Shionogi cells assessed as stimulation of cell proliferation after 10 days at 1 uM relative to control. The procedure, abridged: (§3)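 Androgen-sensitive (AR+) Shionogi cells. Inhibitors and reference compounds were each tested at 0.1 and 1.0 µM. Androgenicity is reported as % cell proliferation versus control, with basal proliferation set to 100%. DHT (0.1 µM) served as androgen reference and hydroxyflutamide as antiandrogen. Data are mean ± SEM of one experiment in triplicate.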

Assay [6] has as its target T1, 17-beta-hydroxysteroid dehydrogenase type 3 (Homo sapiens). Put plainly: Inhibition of 17Beta-HSD3 expressed in homogenized HEK293 cells assessed as transformation of [14C]-4-androstene-3,17-dione into [14C]-testosterone in presence of NADPH at 1 uM. Type of assay: cell-based. The method, boiled down: as §2
Assay [7] has the same target. Put plainly: Inhibition of 17Beta-HSD3 expressed in intact HEK293 cells assessed as transformation of [14C]-4-androstene-3,17-dione into [14C]-testosterone in presence of NADPH at 1 uM after 1 hr incubation. Type of assay: cell-based. The method, boiled down: as §1
Assay [8] has as its target T3, Androgen receptor (Mus musculus). Put plainly: Activation of androgen receptor in androgen-sensitive (AR+) mouse Shionogi cells assessed as stimulation of cell proliferation after 10 days relative to control. The method, boiled down:
as §3

What is called inhibition is the share of the control response that was lost under treatment. A word on the IC50: it is the concentration needed to halve the response being measured. In the case of `C[C@@H]1CN(S(=O)(=O)c2ccccc2C(F)(F)F)[C@@H](C)CN1C[C@@]1(O)CC[C@@]2(C)[C@@H](CC[C@@H]3[C@@H]2CC[C@]2(C)C(=O)CC[C@@H]32)C1`, the inhibition was 84% in assay [1], 92% in assay [3] and 55% in assay [4]. Moreover, the IC50 in assay [2] is 6 nM. The outcome in assay [5] was inactive.
As to `C[C@]12CC[C@@]3(C[C@@H]1CC[C@@H]1[C@@H]2CC[C@]2(C)C(=O)CC[C@@H]12)CN(Cc1ccccc1)C(=O)O3`, the inhibition in assay [6] came out at 93%; in assay [1], 44%; in assay [3], 86%; in assay [4] it was 21%. Besides, the result in assay [5] was inactive.
In the case of `C[C@]12CC[C@](O)(Cc3ccccc3)C[C@@H]1CC[C@@H]1[C@@H]2CC[C@]2(C)C(=O)CC[C@@H]12`, the Activity in assay [5] was found to be 396%.
`C[C@]12CC[C@](O)(CN3CCN(Cc4ccccc4)CC3)C[C@@H]1CC[C@@H]1[C@@H]2CC[C@]2(C)C(=O)CC[C@@H]12`: the inhibition in assay [6] turned out to be 90%; in assay [7], 80%; in assay [1], 37%; in assay [3] it was 72%; in assay [4], 35%.
For `CN(Cc1ccccc1)C[C@@]1(O)CC[C@@]2(C)[C@@H](CC[C@@H]3[C@@H]2CC[C@]2(C)C(=O)CC[C@@H]32)C1`, the inhibition in assay [6] is 89%; in assay [7], 92%; in assay [1], 48%; in assay [3], 79%; in assay [4], 28%.
For the compound `C[C@]12CC[C@@]3(C[C@@H]1CC[C@@H]1[C@@H]2CC[C@]2(C)C(=O)CC[C@@H]12)CN(CCC(CN1CCOCC1)OC(=O)C1CCCCC1)C(=O)O3` (stereo not given in full), the IC50 in assay [2] came out at 51 nM. Moreover, the result in assay [8] was inactive.
Turning to `CCN(Cc1ccccc1)C[C@@]1(O)CC[C@@]2(C)[C@@H](CC[C@@H]3[C@@H]2CC[C@]2(C)C(=O)CC[C@@H]32)C1`, the inhibition amounted to 90% in assay [6]; 94% in assay [7]; 86% in assay [1]; 85% in assay [3]; 42% in assay [4]. Also, the Activity in assay [5] worked out at 314%.
On to `CC(C)(O)C(=O)Nc1ccc([N+](=O)[O-])c(C(F)(F)F)c1`, for which the outcome in assay [8] was inactive.
